Screens as filed in PubChem BioAssay.
NadD inh: inhibitors of S. aureus NadD, primary screen, biochemical, colorimetric, uHTS. inhibition, % at 20 µM. 360,000 compounds, 0.78% hits. Nicotinate-nucleotide adenylyltransferase NadD (Staphylococcus aureus N315). purified NadD enzyme, colorimetric absorbance read-out. AID 602399, 2012; in the data active = inhibition above about 26%
SENP1 inh: human SENP1 catalytic domain inhibitors, primary screen, biochemical, FRET, uHTS; recombinant SENP1 catalytic domain, CyPet-SUMO1-YPet FRET cleavage; inhibition, % at 10 µM; 360,000 compounds, 0.21% hits;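 active = inhibition at least 30% at 10 µM, raw YFP signal under a set limit, fluorescence ratio 0.5 to 1.5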;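 also: 0% = enzyme with DMSO and 100% = no enzyme wells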
Target sequence (Q9P0U3 419-644 limits assumed): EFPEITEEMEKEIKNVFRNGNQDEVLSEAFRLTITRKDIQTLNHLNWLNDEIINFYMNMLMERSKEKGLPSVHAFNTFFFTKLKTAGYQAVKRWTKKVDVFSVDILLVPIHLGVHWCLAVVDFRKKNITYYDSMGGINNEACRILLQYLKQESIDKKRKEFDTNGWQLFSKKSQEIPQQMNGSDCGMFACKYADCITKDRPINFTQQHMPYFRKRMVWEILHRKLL
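Controls: no-enzyme wells low, DMSO-plus-enzyme wells high control. Test system: human recombinant His6-tagged SENP1 catalytic domain enzyme. Reagent: SFCypet-SUMO1-SFYpet FRET protein substrate, 25 nM final. Doses: one dose per compound, 10 µM, 0.5% DMSO. Detection: FRET, CFP and YFP emission. Timing: 50 min reaction at room temperature.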
NR3A LBD binder: binders of NR3A ligand-binding domain, primary screen, biophysical, differential scanning fluorimetry, uHTS. Tm shift relative to glycine control, % at 25 µM. Glutamate receptor ionotropic, NMDA 3A (GRIN3A) ligand-binding domain. NR3A LBD differential scanning fluorimetry, Tm shift; 0% = protein alone, 100% = glycine-bound protein. 340,000 compounds, 2.5% hits. AID 1259313, 2017;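 active = melting temperature shift of at least 10% of the positive control shift, at one fixed dose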
UCH37 DUB inh: inhibitors of human UCH37 deubiquitinase, primary screen, biochemical, Ub-AMC cleavage, fluorescence | Ubiquitin carboxyl-terminal hydrolase isozyme L5 (Homo sapiens), Q9Y5K5 | purified proteasome/UCH37 | inhibition, % (no concentration beside the values) | 330,000 compounds, 0.33% hits | AID 588478, 2011;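 active = mean inhibition over replicate wells above about 20%, limit read from the data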;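 also: 0% = compound-free wells with enzyme and 100% = wells lacking proteasome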
Target sequence (Q9Y5K5 whole entry, looked up): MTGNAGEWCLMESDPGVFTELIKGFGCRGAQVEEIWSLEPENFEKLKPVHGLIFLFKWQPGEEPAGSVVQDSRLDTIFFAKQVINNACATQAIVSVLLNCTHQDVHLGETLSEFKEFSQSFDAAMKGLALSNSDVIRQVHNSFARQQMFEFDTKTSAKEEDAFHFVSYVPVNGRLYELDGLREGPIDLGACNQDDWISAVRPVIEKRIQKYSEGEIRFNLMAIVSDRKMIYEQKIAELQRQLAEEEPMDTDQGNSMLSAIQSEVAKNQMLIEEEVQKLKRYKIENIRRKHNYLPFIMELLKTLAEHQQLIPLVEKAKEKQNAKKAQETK
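Test system – human UCH37 enzyme supplied as purified proteasome complex · Incubation – 30 min preincubation with enzyme, 25 min cleavage at room temperature · Detection – AMC fluorescence from Ub-AMC cleavage, excitation 355 nm, emission 460 nm · Benchmarks – no-proteasome wells (full inhibition) and compound-free wells (no inhibition)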
ATG4B inh: ATG4B protease inhibitors, primary screen, biochemical, fluorescence, uHTS | Cysteine protease ATG4B (Homo sapiens), Q9Y4P1 | inhibition, % at 8.33 µM | ATG4B cleavage of LC3-PLA2, NBD-HPC fluorescence, 1 h | AID 504462, 2011 | 340,000 compounds, 0.51% hits; in the data active = inhibition above about 40%
* hit, by the source's call; i = inactive; x = not tested or not shown. The list is not random: actives were taken first. Their share in the collection is about 3.6%.

SMILES	NadD inh	SENP1 inh	NR3A LBD binder	UCH37 DUB inh	ATG4B inh
CCn1c(SCC(=O)NN=Cc2cc(OC)c(OC)c(OC)c2)nc2ccccc21	x	x	x	2	x
COc1ccc(-c2cc(C(=O)N3CCCC(C(F)(F)F)C3)c3ccccc3n2)cc1OC (stereo not given)	2	1	18*	-41	-15
COc1ccc(C2CC(c3ccc(C(F)(F)F)cc3)=NN2c2ccc(S(N)(=O)=O)cc2)cc1 (stereo not given)	28	-25	107*	i	-3
O=C(O)c1ccccc1OC(C(=O)Nc1cc(Cl)cc(Cl)c1)c1ccccc1 (stereo not given)	12	2	23*	2	-8
CCN1C(=O)C(CC(=O)Nc2ccc(F)cc2)N(Cc2ccc3c(c2)OCO3)C1=S (stereo not given)	-9	4	28*	2	1
COc1ccc(C(=O)N2CCCC(Nc3ccc(C)c(C)c3)C2)cc1F (stereo not given)	-2	-3	16*	4	14
FC(F)Sc1ccc(NC(=S)NCC2CCCCC2)cc1	-3	2	31*	3	29
COc1cccc(C=NNC(=O)c2cc(-c3cccn3C)n[nH]2)c1O	x	x	x	0	x
CCCN1C=CC(=C2C(=O)c3ccccc3C2=O)C=C1	-2	14	1	15	-5
CC1=C(C(=O)Nc2ccccc2)C(c2ccc(C)o2)n2c(sc(=Cc3ccco3)c2=O)=N1 (stereo not given)	x	x	x	-1	x
CCOC(=O)/C(C#N)=C/Nc1ccccc1NS(=O)(=O)c1cccc(C(C)=O)c1	-3	-1	-2	26*	-13
Nc1ccc(C(=O)NN=Cc2ccc(OC(=O)c3ccccc3Cl)cc2)cc1	x	x	x	3	x
CCN1C(=O)[C@H]2[C@H]3[C@H](O)[C@H](O)CC(=NOC[C@@H](C)[C@H](OCc4ccccc4)C(C)C)[C@@H]3CC[C@H]2C1=O	x	x	x	3	x
CC(=O)c1ccc(NC(=O)Nc2cccc3ccccc23)cc1	-2	-1	13*	-3	-7
CCn1c(SCC(=O)NN=C(C)c2ccncc2)nnc1-c1ccccc1	x	x	x	2	x
COc1ccc(NC(=O)Nc2ccc3c(c2)CCC3)cc1	-6	3	14*	6	-9
CCOc1cc(C(=O)NN=C/C(Br)=C/c2ccccc2)cc(OCC)c1OCC	x	x	x	7	x
COc1ccc(/C=C/C(=O)NC(=S)Nc2ccccc2C(=O)NC2CCCCC2)cc1	4	1	28*	7	-2
Cc1cccc(C(=O)NCC(=O)NNC(=O)c2ccccc2O)c1	-1	1	14*	-12	-3
Oc1cccc(/C=N/Nc2ncnc3c2ncn3Cc2ccccc2)c1	2	0	3	x	-8
CCc1ccccc1N(CC(=O)NCc1ccco1)C(=O)CCC(=O)Nc1ccccn1	-1	1	-1	4	-10
CCCN=CC1=C(O)CC(c2ccccc2)CC1=O (stereo not given)	3	1	391*	1	2
CC(CC(=O)Nc1cc(C)ccn1)=NNC(=O)C(=O)NC(C)C	x	x	x	6	x
O=C(Nc1ccccc1F)Nc1cccnc1Cl	-7	2	0	2	8
O=C(/C=C/c1ccc(O)cc1)c1ccccc1	-6	24	7	5	25
SMILES	NadD inh	SENP1 inh	NR3A LBD binder	UCH37 DUB inh	ATG4B inh
COc1ccc(-c2ccc3c(N)c(C(=O)c4cccc(OC)c4)sc3n2)cc1	12	-25	17*	-12	18
CN(C)c1ccc(C=NNC(=O)c2nnn(-c3nonc3N)c2CN(C)c2ccccc2)cc1	x	x	x	-20	x
CC1CCCCC1=NNc1ccc([N+](=O)[O-])cc1[N+](=O)[O-] (stereo not given)	x	x	x	0	x
Cc1ccc(C)c(OCC(=O)NN=Cc2ccsc2)c1	x	x	x	0	x
CC(=NNc1nc(-c2ccccc2)cs1)c1cccs1	x	x	x	1	x
Cc1ccc(C(=O)Nc2ccc3ccccc3c2)cc1	-1	2	16*	1	-7
Cc1ccc2nc(/C(C#N)=C/c3ccc(O)c(O)c3)[nH]c2c1	7	-37	19*	x	-15
O=C(Nc1cccc(O)c1)c1cccc(NC(=O)c2cccs2)c1	-6	4	28*	5	-20
O=C(NN=Cc1ccc2c(c1)OCO2)c1cc(-c2ccncc2)nc2ccccc12	x	x	x	6	x
C#CCOCCOCCOCCNc1nc(N2CCN(C(=O)CCCCCCCCCCNC(=O)[C@H](CCCCN)n3cc(CCCC(=O)O)nn3)CC2)nc(N2CCN(C(=O)CCCCCCCCCCNC(=O)[C@H](CCCN=C(N)N)n3cc(C[C@@H](C)CC)nn3)CC2)n1	27	-4	23*	2	37
O=C(NN=Cc1cccnc1)c1cccc(Cl)c1	x	x	x	-1	x
CCN(N=Cc1ccccc1)c1cc(=O)n(C)c(=O)[nH]1	x	x	x	13	x
COc1ccc(C(=O)Nc2nnc(SCC(=O)Nc3ccc(NC(C)=O)cc3)s2)c(OC)c1	0	1	20*	-6	0
C/C(C=NNC(=O)c1cc(-c2ccc(C)o2)[nH]n1)=C\c1ccccc1	x	x	x	0	x
CC1(C)CC(=O)C2=C(C1)N(Cc1ccco1)C(=O)C2(O)C(F)(F)F (stereo not given)	6	0	68*	3	1
O=C(Nc1ccccc1)Nc1ccc(S(=O)(=O)N2CCCCC2)cc1	1	-2	22*	5	-7
COC(=O)c1cccc(NC(=O)/C=C/c2cccc([N+](=O)[O-])c2)c1	-11	-1	17*	-2	-6
O=C(COC(=O)c1ccco1)c1ccccc1	-3	1	-5	1	1
O=C(NN=Cc1sc(N2CCOCC2)nc1-c1ccccc1)c1ccccc1Cl	x	x	x	-23	x
Cc1ccn(-c2ccc(NC(=O)c3cccs3)cc2)n1	-1	0	26*	-1	-7
Cc1cc2c([nH]c3ccccc32)c2c1OC(C)(C)C=C2	2	-1	16*	3	9
CCOC(=O)Nc1ccc2c(COC(=O)CNS(=O)(=O)c3cccc(Br)c3)cc(=O)oc2c1	8	-25	26*	-221	3
COC(=O)c1ccc(NC(=O)CNc2ccccc2)cc1	-4	-1	42*	4	-6
O=C(Nc1cccc(S(=O)(=O)N2CCCC2)c1)c1ccco1	-6	0	1	1	4
COc1ccc(C)cc1N(C(=O)c1ccc(F)cc1)c1nc2ccccc2s1	4	0	11*	0	7
CCOc1cccc(C(=O)Nc2ccc3ccccc3c2)c1	-7	1	30*	-1	-7
CC(C)(C)NC(=O)CCN(N=Cc1ccncc1)C1=NS(=O)(=O)c2ccccc21	x	x	x	10	x
